Reference: PubChem BioAssay
The source made the active and inactive calls.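 The calls were made as follows, unless noted: active = GFP response above 150% of the DMSO level; inconclusive = fewer than 70 events counted for a yeast strain; inactive = the rest.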

How the values were obtained:
[1] = RPL19A-GFP modulators, yeast TOR pathway, confirmation, cell-based, S. cerevisiae, flow cytometry, cherry picks, mother/daughter gates (AID 2270;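 active = GFP response below 50% of the DMSO control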); conditions: S. cerevisiae RPL19A-GFP strain, 3 h, at 10 µM, stronger effect = lower value, 100 = same GFP as DMSO wells
[2] = LAP4-GFP expression modulators in yeast, confirmation, cell-based, cherry picks, flow cytometry, mother/daughter gates (AID 2271;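 active = GFP response above 150% of the DMSO control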;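 also: ratio of sample to DMSO plate mean so 100% equals DMSO level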); conditions: S. cerevisiae LAP4-GFP strain, 3 h, at 10 µM, stronger effect = higher value, 100 means same as DMSO control
In short: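 Material: Alexa Fluor 633-labelled Saccharomyces cerevisiae GFP-fusion strain, single-plex | Amount: Yeast cells seeded at OD600 of 0.2 | Buffer or medium: SC growth medium | Schedule: 3 h exposure, 30 °C | Measured by: HT flow cytometry, GFP fluorescence channel | Evaluation: % GFP response vs DMSO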

[3] = modulators of MEP2-GFP levels in yeast, confirmation, S. cerevisiae, flow cytometry GFP, cherry picks (AID 2272;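 active = GFP response above 150% of the DMSO control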;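 also: ratio of well signal to plate DMSO mean so 100% equals DMSO level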); conditions: S. cerevisiae MEP2-GFP strain, 3 h, at 10 µM, stronger effect = higher value
[4] = AGP1-GFP expression modulators, hit retest, confirmation, cell-based, flow cytometry, S. cerevisiae, cherry picks (AID 2273);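 also: median GFP channel fluorescence over the whole cell population gate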; conditions: S. cerevisiae AGP1-GFP strain, 3 h, at 10 µM
[5] = modulators of CIT2-GFP expression in yeast, confirmation, S. cerevisiae, GFP fusion, cherry picks, mother/daughter gates (AID 2274); conditions: S. cerevisiae CIT2-GFP strain, flow cytometry, 3 h, at 10 µM, stronger effect = higher value
[6] = measured here: daughter cell gate
[7] = measured here: mother cell gate
[8] = measured here: daughter cell gate response
[9] = measured here: mother cell gate response

Row | SMILES | GFP response vs DMSO [1] | GFP response vs DMSO [1, 6] [%] | GFP response vs DMSO [1, 7] [%] | GFP response relative to DMSO [2] | GFP response relative to DMSO [2, 8] [%] | GFP response relative to DMSO [2, 9] [%] | GFP response vs DMSO [3] | GFP response, % of DMSO [4] | GFP response, % of DMSO [5] | GFP response, % of DMSO [5, 6] [%] | GFP response, % of DMSO [5, 7] [%]
1 | Cc1ccc(N2CC(C(=O)OCc3nnc(-c4ccccc4)o3)CC2=O)cc1 (configuration not stated) | 100% (inactive) | 102 | 101 | 102% (inactive) | 104 | 101 | 106% (inactive) | 96.2% (inactive) | 104% (inactive) | 104 | 103
2 | CCOc1cc(/C=C2\N=C(C)OC2=O)cc(Br)c1OCC(=O)OC | 98.2% (inactive) | 100 | 96.9 | 133% (inactive) | 128 | 134 | 102% (inactive) | 94% (inactive) | 99.3% (inactive) | 102 | 94.5
3 | c1ccc(-c2n[nH]c3ccccc23)cc1 | 98.4% (inactive) | 97.1 | 97.6 | 101% (inactive) | 101 | 98.3 | 96.2% (inactive) | 92.1% (inactive) | 96.9% (inactive) | 97.2 | 97.3
4 | C=CCOc1ccc(/C=C2\N=C(C)OC2=O)cc1OC | 105% (inactive) | 107 | 103 | 137% (inactive) | 136 | 136 | 119% (inactive) | 94.5% (inactive) | 103% (inactive) | 106 | 99.7
5 | CSc1ccc(/C=C/C(=O)c2ccc(NC(=O)C(C)C)cc2)cc1 | 98.8% (inactive) | 97.5 | 99.1 | 107% (inactive) | 103 | 111 | 100% (inactive) | 93.5% (inactive) | 92.6% (inactive) | 93.2 | 90.2
6 | COc1ccccc1-c1nnc(NC(=O)c2ccc3c(c2)OCO3)s1 | 106% (inactive) | 104 | 108 | 85.4% (inactive) | 84.8 | 89 | 97.8% (inactive) | 98.5% (inactive) | 100% (inactive) | 101 | 99.8
7 | O=C(N=Nc1c(O)[nH]c2ccccc12)c1ccco1 | 98.2% (inactive) | 98.6 | 97.8 | 99.8% (inactive) | 98.2 | 102 | 98.8% (inactive) | 100% (inactive) | 103% (inactive) | 102 | 102
8 | Cc1cc(S(=O)(=O)c2ccc([N+](=O)[O-])cn2)ccc1Br | 87.9% (inactive) | 89.9 | 82.2 | 143% (inactive) | 118 | 156 | 114% (inactive) | 113% (inactive) | 120% (inactive) | 138 | 103
9 | CC1CN(c2nnnn2-c2ccccc2)CC(C)O1 (configuration not stated) | 99% (inactive) | 99.1 | 99.8 | 102% (inactive) | 101 | 100 | 96.2% (inactive) | 100% (inactive) | 101% (inactive) | 103 | 99.7
10 | Cc1cc(OCC(=O)Nc2ccc(S(=O)(=O)N3CCN(C)CC3)cc2)ccc1Br | 98% (inactive) | 98.7 | 97.3 | 97.7% (inactive) | 99 | 97.4 | 101% (inactive) | 106% (inactive) | 101% (inactive) | 101 | 103
11 | O=C(N/N=C/c1c(Cl)cccc1Cl)c1ccc(F)cc1 | 95% (inactive) | 96.1 | 95.7 | 105% (inactive) | 102 | 105 | 96.8% (inactive) | 97.1% (inactive) | 103% (inactive) | 103 | 102
12 | CCc1nnc(NC(=O)c2ccc(S(=O)(=O)N(C)Cc3ccccc3)cc2)o1 | 99% (inactive) | 99.5 | 98.5 | 103% (inactive) | 106 | 103 | 104% (inactive) | 103% (inactive) | 103% (inactive) | 99.7 | 105
13 | CCCCOc1cccc(/C=C(\C#N)C(=O)NC2CC2)c1 | 93.5% (inactive) | 92.1 | 92.5 | 117% (inactive) | 114 | 116 | 113% (inactive) | 92.7% (inactive) | 99.7% (inactive) | 99.1 | 96.1
14 | O=C(N/N=C/c1ccccc1Cl)c1ccc(F)cc1 | 98.2% (inactive) | 98.1 | 97.2 | 111% (inactive) | 104 | 112 | 96.8% (inactive) | 102% (inactive) | 105% (inactive) | 103 | 103
15 | COc1ccc(/C=C/C(=O)C2C(=O)C=C(C)OC2=O)cc1O (configuration not stated) | 101% (inactive) | 102 | 101 | 123% (inactive) | 118 | 125 | 112% (inactive) | 101% (inactive) | 101% (inactive) | 104 | 96.8
16 | Cc1nn2c(N3CCN(C(=O)c4ccco4)CC3)cc(C(C)(C)C)nc2c1-c1ccccc1 | 98.2% (inactive) | 97.6 | 98.9 | 92.8% (inactive) | 94.4 | 92.9 | 100% (inactive) | 97.6% (inactive) | 95.5% (inactive) | 97.2 | 95
17 | CCOc1ccc(Nc2ccc(C(=O)O)cc2[N+](=O)[O-])cc1 | 102% (inactive) | 98.4 | 104 | 101% (inactive) | 99.1 | 100 | 101% (inactive) | 97.8% (inactive) | 98.8% (inactive) | 95.6 | 96.8
